From ChEMBL document CHEMBL5058577, “EUbOPEN Chemogenomics Library 2 (Multiplex)” (2022)

System: HEK-293T
Assay: Multiplex assay against HEK293T
Type: toxicity, cell-based
Settings: human
How it was run: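 Phenotypes for tubulin, mitochondrial mass and membrane permeability are expressed as per cents of healthy-nucleus cells. Cells were stained live at seeding with Hoechst33342, BioTracker Green Microtubule Cytoskeleton Dye, MitoTracker Red and Annexin V Alexa Fluor 680, then imaged after compound addition on a CQ1 microscope at 37°C and 5% CO2. Machine-learning gating in CellPathfinder separated Hoechst high-intensity objects from normal cells, divided normal cells by nuclear state (healthy, pyknosed, fragmented) and divided pyknosed cells into mitotic or apoptotic.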

[1] = 12 h, 1 µM, compound concentration 1 uM, replicate 1
[2] = 12 h, 1 µM, compound concentration 1 uM, replicate 2
[3] = 12 h, 10 µM, compound concentration 10 uM, replicate 1
[4] = 12 h, 10 µM, compound concentration 10 uM, replicate 2
[5] = 24 h, 1 µM, compound concentration 1 uM, replicate 1
[6] = 24 h, 1 µM, compound concentration 1 uM, replicate 2
[7] = 24 h, 10 µM, compound concentration 10 uM, replicate 1
[8] = 24 h, 10 µM, compound concentration 10 uM, replicate 2
[9] = 48 h, 1 µM, compound concentration 1 uM, replicate 1
[10] = 48 h, 1 µM, compound concentration 1 uM, replicate 2
[11] = 48 h, 10 µM, compound concentration 10 uM, replicate 1
[12] = 48 h, 10 µM, compound concentration 10 uM, replicate 2

SMILES: CN(C)C(=O)Cn1cc(-c2ccc(-c3nnc4ccccn34)cc2)cn1
- Population Apoptotic (%) [1]: 31%
- Population Fragmented Nuclei (%) [1]: 7%
- Population Healthy Nuclei (%) [1]: 80%
- Population Hoechst High Intensity Objects (%) [1]: 9%
- Population Membrane Permeable-Phenotype (%) [1]: 0%
- Population Mitochondria Different-Phenotype (%) [1]: 40%
- Population Mitotic Cells (%) [1]: 68%
- Population Normal (%) [1]: 90%
- Population Pyknosed Nuclei (%) [1]: 11%
- Population Tubulin-Different-Phenotype (%) [1]: 32%
- Total Cell Count [1]: 432
- Population Apoptotic (%) [2]: 43%
- Population Healthy Nuclei (%) [2]: 79%
- Population Hoechst High Intensity Objects (%) [2]: 10%
- Population Mitochondria Different-Phenotype (%) [2]: 59%
- Population Mitotic Cells (%) [2]: 56%
- Population Normal (%) [2]: 89%
- Population Pyknosed Nuclei (%) [2]: 12%
- Population Tubulin-Different-Phenotype (%) [2]: 27%
- Total Cell Count [2]: 337
- Population Apoptotic (%) [3]: 32%
- Population Fragmented Nuclei (%) [3]: 9%
- Population Healthy Nuclei (%) [3]: 76%
- Population Hoechst High Intensity Objects (%) [3]: 7%
- Population Membrane Permeable-Phenotype (%) [3]: 0%
- Population Mitochondria Different-Phenotype (%) [3]: 61%
- Population Mitotic Cells (%) [3]: 67%
- Population Normal (%) [3]: 92%
- Population Pyknosed Nuclei (%) [3]: 14%
- Population Tubulin-Different-Phenotype (%) [3]: 42%
- Total Cell Count [3]: 427
- Population Apoptotic (%) [4]: 51%
- Population Fragmented Nuclei (%) [4]: 7%
- Population Healthy Nuclei (%) [4]: 80%
- Population Hoechst High Intensity Objects (%) [4]: 8%
- Population Mitochondria Different-Phenotype (%) [4]: 55%
- Population Mitotic Cells (%) [4]: 48%
- Population Normal (%) [4]: 91%
- Population Pyknosed Nuclei (%) [4]: 12%
- Population Tubulin-Different-Phenotype (%) [4]: 18%
- Total Cell Count [4]: 356
- Population Apoptotic (%) [5]: 27%
- Population Fragmented Nuclei (%) [5]: 10%
- Population Healthy Nuclei (%) [5]: 77%
- Population Hoechst High Intensity Objects (%) [5]: 6%
- Population Membrane Permeable-Phenotype (%) [5]: 0%
- Population Mitochondria Different-Phenotype (%) [5]: 28%
- Population Mitotic Cells (%) [5]: 72%
- Population Normal (%) [5]: 93%
- Population Pyknosed Nuclei (%) [5]: 12%
- Population Tubulin-Different-Phenotype (%) [5]: 22%
- Total Cell Count [5]: 595
- Population Apoptotic (%) [6]: 46%
- Population Fragmented Nuclei (%) [6]: 9%
- Population Healthy Nuclei (%) [6]: 82%
- Population Hoechst High Intensity Objects (%) [6]: 7%
- Population Mitochondria Different-Phenotype (%) [6]: 44%
- Population Mitotic Cells (%) [6]: 53%
- Population Normal (%) [6]: 92%
- Population Pyknosed Nuclei (%) [6]: 7%
- Population Tubulin-Different-Phenotype (%) [6]: 18%
- Total Cell Count [6]: 447
- Population Apoptotic (%) [7]: 35%
- Population Fragmented Nuclei (%) [7]: 7%
- Population Healthy Nuclei (%) [7]: 78%
- Population Hoechst High Intensity Objects (%) [7]: 4%
- Population Membrane Permeable-Phenotype (%) [7]: 0%
- Population Mitochondria Different-Phenotype (%) [7]: 44%
- Population Mitotic Cells (%) [7]: 64%
- Population Normal (%) [7]: 95%
- Population Pyknosed Nuclei (%) [7]: 13%
- Population Tubulin-Different-Phenotype (%) [7]: 27%
- Total Cell Count [7]: 506
- Population Apoptotic (%) [8]: 61%
- Population Fragmented Nuclei (%) [8]: 13%
- Population Healthy Nuclei (%) [8]: 79%
- Population Hoechst High Intensity Objects (%) [8]: 7%
- Population Mitochondria Different-Phenotype (%) [8]: 39%
- Population Mitotic Cells (%) [8]: 38%
- Population Normal (%) [8]: 92%
- Population Pyknosed Nuclei (%) [8]: 7%
- Population Tubulin-Different-Phenotype (%) [8]: 11%
- Total Cell Count [8]: 425
- Population Apoptotic (%) [9]: 18%
- Population Fragmented Nuclei (%) [9]: 11%
- Population Healthy Nuclei (%) [9]: 81%
- Population Hoechst High Intensity Objects (%) [9]: 3%
- Population Membrane Permeable-Phenotype (%) [9]: 0%
- Population Mitochondria Different-Phenotype (%) [9]: 20%
- Population Mitotic Cells (%) [9]: 81%
- Population Normal (%) [9]: 96%
- Population Pyknosed Nuclei (%) [9]: 6%
- Population Tubulin-Different-Phenotype (%) [9]: 13%
- Total Cell Count [9]: 946
- Population Apoptotic (%) [10]: 32%
- Population Healthy Nuclei (%) [10]: 80%
- Population Hoechst High Intensity Objects (%) [10]: 4%
- Population Mitochondria Different-Phenotype (%) [10]: 22%
- Population Mitotic Cells (%) [10]: 67%
- Population Normal (%) [10]: 95%
- Population Pyknosed Nuclei (%) [10]: 7%
- Population Tubulin-Different-Phenotype (%) [10]: 12%
- Total Cell Count [10]: 572
- Population Apoptotic (%) [11]: 30%
- Population Fragmented Nuclei (%) [11]: 18%
- Population Healthy Nuclei (%) [11]: 74%
- Population Hoechst High Intensity Objects (%) [11]: 5%
- Population Membrane Permeable-Phenotype (%) [11]: 0%
- Population Mitochondria Different-Phenotype (%) [11]: 24%
- Population Mitotic Cells (%) [11]: 69%
- Population Normal (%) [11]: 94%
- Population Pyknosed Nuclei (%) [11]: 6%
- Population Tubulin-Different-Phenotype (%) [11]: 14%
- Total Cell Count [11]: 753
- Population Apoptotic (%) [12]: 37%
- Population Fragmented Nuclei (%) [12]: 14%
- Population Healthy Nuclei (%) [12]: 79%
- Population Hoechst High Intensity Objects (%) [12]: 2%
- Population Mitochondria Different-Phenotype (%) [12]: 27%
- Population Mitotic Cells (%) [12]: 62%
- Population Normal (%) [12]: 97%
- Population Pyknosed Nuclei (%) [12]: 5%
- Population Tubulin-Different-Phenotype (%) [12]: 12%
- Total Cell Count [12]: 616
